Laboratory results as given in ChEMBL document CHEMBL5053511, “Discovery of a Novel BCL-XL PROTAC Degrader with Enhanced BCL-2 Inhibition” (J Med Chem, 2021).
Active and inactive are the calls of the source. The calls are words filed in the database; no cut-off is given here.

Legend:
[1] = biological target: T1, von Hippel-Lindau disease tumor suppressor/Bcl-2-like protein 1 (Homo sapiens, UniProt Q07817+P40337); test: Protac activity at VHL/BCL-XL in human MOLT-4 cells assessed as induction of BCL-XL degradation at 10 uM pretreated with MG-132 followed by compound treatement measured after 12 hrs by Western blot analysis; format: cell-based
Outline: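 MOLT-4 cells were pretreated with 10 µM VHL-032 or 1 µM MG-132, followed by 12 h compound treatment. BCL-XL and β-actin were immunoblotted; blots representative of three experiments.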

[2] = biological target: T1, von Hippel-Lindau disease tumor suppressor/Bcl-2-like protein 1; test: Protac activity at VHL/BCL-XL in human MOLT-4 cells assessed as induction of BCL-XL degradation at 100 nM measured up to 72 hrs by Western blot analysis; format: cell-based
Outline: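 MOLT-4 cells were treated with 100 nM for a series of times. For washout, cells were treated for 16 h and sampled at times after compound removal. BCL-XL and β-actin were immunoblotted.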

MOLT-4 [3] = test: Cytotoxicity against human MOLT-4 cells assessed as reduction in cell viability measured after 48 hrs by MTS assay; format: functional, cell-based; settings: MOLT-4, 48 h
MOLT-4 [4] = test: Induction of apoptosis in human MOLT-4 cells assessed as late apoptotic cells at 10 nM measured after 48 hrs in presence of QVD by annexinV-FITC/propidium iodide staining based flow cytometry (reference value: 1%); format: functional
[5] = biological target: Apoptosis regulator Bcl-2 (Homo sapiens, UniProt P10415); test: Displacement of biotin-tagged MRPEPATIAQELRRIGDEFNA from C-terminal His-tagged human BCL-2 (1` to 211 residues) expressed in Escherichia coli measured after 2 hrs by AlphaScreen assay
Outline: (§1)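 AlphaScreen displacement, run with or without VCB. Anti-His acceptor beads were added for 1 h at room temperature, then streptavidin donor beads for 30 min in the dark. Ki was fitted by one-site competitive model from peptide concentration and measured Kd values; reported as mean ± SD of at least two experiments in triplicate.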

[6] = (§2) Binding affinity to human BCL-XL expressed in Escherichia coli/recombinant human VHL (54 to end residues) fused to human N-terminal GST-tagged elongin-C/elongin -B/N-terminal His-tagged CUL2/Rbx1 expressed in baculovirus infected Sf21 insect cells measured after 2 hrs by AlphaScreen assay
Outline: as §1, with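 “VCB. Biotin-Bim (80 nM, for BCL-2) or biotin-Bad (16 nM, for BCL-XL) was combined with serially diluted compound and 6×His protein in 25 mM HEPES pH 7.5, 100 mM NaCl, 0.1% BSA, 0.005% Tween 20.” for “VCB.”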

[7] = as §2, with “cells assessed as ternary complex formation at up to 100000 nM” for “cells”, “30 mins” for “2 hrs”, “AlphaLISA” for “AlphaScreen”
Outline: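 Cell-free ternary complex AlphaLISA: 6×His-tagged BCL-XL, BCL-2 or MCL-1 (20 nM) mixed with serially diluted compound (4× dilution) and GST-VCB (20 nM) in 25 mM HEPES pH 7.5, 100 mM NaCl, 0.1% BSA, 0.005% Tween 20. After 30 min at room temperature, glutathione donor beads were added for 15 min, then anti-His acceptor beads for 45 min in the dark. Luminescence was plotted against log compound concentration.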

[8] = biological target: T1, von Hippel-Lindau disease tumor suppressor/Bcl-2-like protein 1; test: Binding affinity to VHL/ BCL-XL in human RS4-11 cells assessed as ternary complex formation at up to 300 nM measured after 12 hrs by immunoprecipitation assay; format: cell-based
[9] = biological target: T1, von Hippel-Lindau disease tumor suppressor/Bcl-2-like protein 1; test: Binding affinity to VHL/ BCL-XL in human RS4-11 cells assessed as ternary complex formation at up to 300 nM measured after 12 hrs in presence of VHL-032 by immunoprecipitation assay; format: cell-based

T1 sequence (P40337 whole entry, looked up): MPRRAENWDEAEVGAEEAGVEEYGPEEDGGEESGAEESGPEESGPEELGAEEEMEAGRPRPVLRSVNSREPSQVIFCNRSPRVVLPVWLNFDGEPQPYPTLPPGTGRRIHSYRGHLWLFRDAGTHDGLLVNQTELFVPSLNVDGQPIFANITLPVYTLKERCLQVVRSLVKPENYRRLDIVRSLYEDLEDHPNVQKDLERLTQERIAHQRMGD
T1 sequence (Q07817 whole entry, looked up): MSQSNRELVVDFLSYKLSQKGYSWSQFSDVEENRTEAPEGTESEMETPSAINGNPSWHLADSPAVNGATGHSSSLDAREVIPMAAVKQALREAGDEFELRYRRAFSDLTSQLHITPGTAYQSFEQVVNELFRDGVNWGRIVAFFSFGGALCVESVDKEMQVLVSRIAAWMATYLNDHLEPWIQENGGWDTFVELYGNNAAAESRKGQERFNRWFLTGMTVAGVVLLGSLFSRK
Apoptosis regulator Bcl-2, sequence (P10415 whole entry): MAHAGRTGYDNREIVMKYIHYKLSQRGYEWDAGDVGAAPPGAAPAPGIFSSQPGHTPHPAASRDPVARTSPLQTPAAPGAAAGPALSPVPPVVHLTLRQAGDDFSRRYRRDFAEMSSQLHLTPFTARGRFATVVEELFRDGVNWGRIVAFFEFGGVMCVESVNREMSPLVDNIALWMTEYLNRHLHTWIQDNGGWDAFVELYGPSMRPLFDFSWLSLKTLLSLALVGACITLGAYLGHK

Activity [1]: inactive | Activity [2]: Active | Kd [5]: 1.22 nM | Activity [8]: Active | Activity [9]: inactive
Structure (SMILES): Cc1ncsc1-c1ccc([C@H](C)NC(=O)[C@@H]2C[C@@H](O)CN2C(=O)[C@@H](NC(=O)CCCCCCCCC(=O)NC[C@]2(C)CCC(c3ccc(Cl)cc3)=C(CN3CCN(c4ccc(C(=O)NS(=O)(=O)c5ccc(N[C@H](CCN6CCOCC6)CSc6ccccc6)c(S(=O)(=O)C(F)(F)F)c5)cc4)CC3)C2)C(C)(C)C)cc1
IC50 (MOLT-4 [3]): 15.9 nM | Activity (MOLT-4 [4]): 13% | Kd [6]: 0.65 nM | Activity [7]: Active
